High-throughput results: PubChem, several laboratories
Most compounds without a hit are left out; they make up all but 2.1% or so of the library.
Runt-SMMHC FRET: inhibitors of RUNX1 Runt–CBFb-SMMHC binding, primary screen, biochemical, FRET, Cerulean-Runt, Venus-CBFb-SMMHC, uHTS; inhibition, % at 20 µM; AID 1434, 2008; Cerulean-Runt/Venus-CBFb-SMMHC FRET ratio 530/480, 1 h; 220,000 compounds, 0.74% hits;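 active = mean inhibition across duplicate retests at 20 µM reaching about 50%, limit read from the data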;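 note: 0% = DMSO wells and 100% = wells with excess untagged CBFb-SMMHC; inhibitors lower the FRET ratio by blocking Runt binding to CBFb-SMMHC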
Hck Nef HTS: inhibitors of Nef-activated human Hck kinase, primary screen, biochemical, Z-Lyte FRET, 384-well, Hck-YEEI; 220,000 compounds, 0.68% hits; inhibition, % at 20 µM; Recombinant Hck-YEEI plus Nef, Z-Lyte FRET kinase assay; Tyrosine-protein kinase HCK (Homo sapiens), P08631;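 active = Hck-Nef kinase inhibition above about 50%, limit read from the data; inactive = inhibition below that limit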;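 note: 0% = DMSO with Hck plus Nef and 100% = Hck alone without Nef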
Target sequence (P08631 whole entry, looked up): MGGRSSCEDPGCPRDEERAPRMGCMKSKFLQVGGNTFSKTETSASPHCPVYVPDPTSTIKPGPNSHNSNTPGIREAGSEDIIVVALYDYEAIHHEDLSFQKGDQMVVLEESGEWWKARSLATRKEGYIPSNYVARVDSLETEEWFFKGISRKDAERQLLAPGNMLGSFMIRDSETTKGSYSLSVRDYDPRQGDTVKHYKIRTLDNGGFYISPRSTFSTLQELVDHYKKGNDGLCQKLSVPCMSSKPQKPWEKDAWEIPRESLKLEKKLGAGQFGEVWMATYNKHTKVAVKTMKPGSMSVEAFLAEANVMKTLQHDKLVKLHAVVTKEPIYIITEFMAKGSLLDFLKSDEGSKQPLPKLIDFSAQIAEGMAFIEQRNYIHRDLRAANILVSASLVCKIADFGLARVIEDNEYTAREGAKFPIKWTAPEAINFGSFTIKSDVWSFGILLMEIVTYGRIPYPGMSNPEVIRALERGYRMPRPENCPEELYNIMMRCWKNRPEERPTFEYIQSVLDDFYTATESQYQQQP
RanGTP-Imp inh: inhibitors of RanGTP-importin-beta interaction, primary screen, biochemical, FRET, CFP-Ran, YFP-importin-beta, homogeneous. 300,000 compounds, 1.1% hits. inhibition, % (concentration not given with the values). AID 2216, 2009. cell-free CFP-Ran/YFP-importin-beta FRET ratio. Ran GTPase (GTP-bound) - importin-beta complex;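 active = more than half of the replicate wells show a fall in the fluorescence ratio signal beyond about 16%, limit read from the data, passing the limit was not always enough; inconclusive = exactly half of the replicate wells pass the set limit; inactive = fewer than half of replicates pass the limit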;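 note: 0% = DMSO wells and 100% = Ran loaded with GDP instead of GTP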
TNF necrop inh: inhibitors of TNF-alpha triggered necroptosis, primary screen, cell-based, Jurkat FADD-/-, single concentration; Jurkat FADD-/- TNF necroptosis rescue, ATP luminescence, 24 h; 0 = TNF only, 100 = no-TNF cells; activation (protection from cell death), % at 10 µM; 220,000 compounds, 0.068% hits; AID 463075, 2010;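 active = activation, meaning protection from cell death, of at least 50% relative to plate controls; inactive = activation below 50%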;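 note: necroptosis triggered by 40 ng/mL TNF-alpha added together with compound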
L929 necroptosis: inhibitors of zVAD-triggered necroptosis, primary screen, L929 cells | L929 zVAD necroptosis rescue, ATP luminescence, 24 h; with zVAD 60 µM | viability rescue, % at 10 µM | 220,000 compounds, 0.38% hits | AID 1377, 2008;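 active = activation, scaled between plate controls, above about 75%, limit read from the data; inactive = activation under that limit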;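 note: 0% = zVAD with DMSO and 100% = DMSO alone without zVAD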
Runt-CBFb FRET: inhibitors of RUNX1 Runt–CBFb binding, primary screen, biochemical, FRET, Cerulean-Runt, Venus-CBFb, uHTS; Cerulean-Runt/Venus-CBFb FRET ratio 530/480, 1 h; inhibition, % at 20 µM; 220,000 compounds, 0.46% hits; AID 1496, 2009;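 active = inhibition over about 50% at 20 µM in the single-dose screen, limit read from the data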;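 note: 0% = DMSO wells and 100% = excess unlabeled CBFb competitor control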
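Doses: 20 µM compound in 1% DMSO | Material: Cerulean-labeled Runt domain protein | Amount: Each fluorescent fusion protein 100 nM | Schedule: Two 1 h room-temperature incubations shielded from light | Measured by: FRET fluorescence | Evaluation: Loss of energy transfer signal | Controls: Unlabeled CBFb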
Hck Nef conf: retest of Hck:Nef kinase inhibitor hits, confirmation, biochemical, Z-Lyte FRET, 384-well, p-Tyr peptide counterscreen; shares compounds with Hck Nef HTS; Recombinant Hck-YEEI:Nef, Z-Lyte FRET kinase assay; calls only at 10 µM; 1,300 compounds, 28% hits;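 active = average inhibition of at least 50%, with Z-scores no higher than 3 in both the phospho-tyrosine peptide and fluorescence counterscreens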
Numbers without * were called inactive; i = inactive; ? = inconclusive; / = not tested or not shown; + = active, no number.

SMILES | Runt-SMMHC FRET | Hck Nef HTS | RanGTP-Imp inh | TNF necrop inh | L929 necroptosis | Runt-CBFb FRET | Hck Nef conf
O=C(Nc1ccc2oc(=O)ccc2c1)c1ccc(-c2cccc(Cl)c2)o1 | -1 | 65* | 4 | 3 | 3 | -3 | i
CCOC(=O)c1ccc2nc(Nc3nc4ccc(F)cc4s3)sc2c1 | 32 | 15 | 7 | 1 | 1 | 5 | /
CC(OC(=O)CNC(=O)c1ccc(Cl)cc1)C(=O)NC1CCCCC1C (stereo unspecified) | / | / | 3 | / | / | / | /
Cc1ccc2cc(C#N)c(N3CCCN(C(=O)C4CCCO4)CC3)nc2c1C (stereo unspecified) | 64* | 0 | 50* | 0 | 1 | 6 | /
CCCSC1=N/C(=C\c2ccc([N+](=O)[O-])o2)C(=O)S1 | -1 | 51* | / | -6 | 1 | 13 | i
O=C(c1ccc(Br)cc1)N(c1ccccn1)C1CCCCC1 | 0 | 23 | -1 | 0 | 1 | 0 | /
N#Cc1ccsc1NC(=O)C1CCN(S(=O)(=O)c2cccs2)CC1 | / | / | -3 | / | / | / | /
N#C/C(=C\c1ccncc1)c1nc2c(s1)CCCC2 | 87* | -14 | ? | -7 | -1 | 22 | /
N#C/C(=C\c1ccccc1OCc1ccc(C(=O)O)cc1)C(=O)Nc1ccc(O)cc1 | -2 | 69* | -3 | 1 | 1 | 0 | i
C/C(=N/NC(=O)c1cc(-c2ccc(Cl)s2)[nH]n1)c1ccco1 | 1 | 15 | 1 | 1 | -1 | 3 | /
COc1ccc(-n2nc(C(=O)Nc3ccc(OC)c(OC)c3)c3c4ccccc4n(C)c3c2=O)cc1 | -3 | 89* | 0 | -3 | 1 | -1 | +
O=c1[nH]c(SCc2ccccc2)nc2c1cnn2-c1ccc(F)cc1 | -6 | 8 | 28* | 0 | 1 | 0 | /
O=C(Cc1ccccc1)Nc1nnc(SCC(=O)NC2CCCC2)s1 | -2 | 12 | 4 | 2 | 1 | 2 | /
COc1ccccc1C1/C(=C(/O)c2ccccc2)C(=O)C(=O)N1CC(C)O (stereo unspecified) | 1 | 72* | -1 | 1 | 1 | -1 | i
O=C(CN1C(=O)NC2(CCCCC2)C1=O)Oc1ccc2c(C(F)(F)F)cc(=O)oc2c1 | / | / | 33* | / | / | / | /
CCOC(=O)c1c(NC(=O)c2cc(-c3ccc(Cl)s3)nc3ccccc23)sc(C(N)=O)c1C | -38 | 66* | -3 | 2 | 2 | -25 | i
O=C(Nc1ccc(S(=O)(=O)Nc2nccs2)cc1)c1cc(-c2ccccc2Cl)nc2ccccc12 | -4 | -1 | -8 | -5 | 0 | -2 | /
COc1ccc(-n2c(SCC(=O)NCc3ccco3)nc3sc4c(c3c2=O)CCN(C)C4)cc1 | / | / | 10 | / | / | / | /
COc1cc(NC(=S)Nc2cccc(C)n2)cc(OC)c1OC | 0 | 97* | 0 | 2 | 15 | 2 | i
c1csc(-c2ccn[nH]2)c1 | -2 | -2 | 5 | 5 | 0 | 1 | /
COc1ccc(CCn2c(=N)c(C(=O)NC3CCCC3)cc3c(=O)n4ccccc4nc32)cc1OC | / | / | 3 | / | / | / | /
Cc1ccc2nc3c(cc(C(=O)NCc4ccco4)c(=N)n3Cc3ccco3)c(=O)n2c1 | / | 6 | 89* | -6 | -1 | / | /
COC(=O)c1sc(NC(=O)/C=C/c2ccccc2Cl)nc1C | -5 | 66* | -6 | 3 | 1 | -2 | i
CCOc1ccc(S(=O)(=O)N(C)CC(=O)NC2CCCC2)cc1 | / | / | 2 | / | / | / | /
COc1cc(/C=C2/C(=N)N3C(c4ccccc4)=CSC3=NC2=O)ccc1OCC(=O)O | -16 | 79* | 4 | 7 | 0 | -1 | +
SMILES | Runt-SMMHC FRET | Hck Nef HTS | RanGTP-Imp inh | TNF necrop inh | L929 necroptosis | Runt-CBFb FRET | Hck Nef conf
CCC(C)(C(=O)NC1CCCCC1)N(C(=O)CC1NC(=O)NC1=O)c1c(C)n(C)n(-c2ccccc2)c1=O (stereo unspecified) | 1 | 15 | 6 | 2 | 2 | 1 | /
O=C(CCC1CCCCC1)NCCN1C2=NC[C@H](Cc3ccc(O)cc3)N2C[C@H]1Cc1ccc(O)cc1 | -6 | 0 | 16* | 2 | 1 | 0 | /
CCOC(=O)C1=C(C)C(c2ccccc2O)NC(=O)N1 (stereo unspecified) | 1 | 57* | -1 | 0 | -1 | 1 | i
COc1ccc(-c2cc(=O)c3c(O)c(OC)c(O)cc3o2)cc1 | -3 | 67* | 7 | -4 | 1 | 2 | i
Cc1cccc2cc(C#N)c(N3CCOCC3)nc12 | / | / | 13 | / | / | / | /
O=c1[nH]c(S)c(/C=C2\C=Nc3ccccc32)s1 | -29 | -54 | ? | -3 | 0 | 31 | /
COCCNC(=O)/C(C#N)=C1\N=C(N)c2ccccc21 | 10 | 53* | 0 | -1 | 1 | 1 | i
CCc1ccc(/C=N/Nc2ncnc3nc[nH]c23)cc1 | 2 | 95* | 1 | -10 | 75 | 1 | +
NNC(=O)CN(CCc1ccccc1)S(=O)(=O)c1ccc(Cl)cc1 | 3 | -20 | -1 | 1 | 0 | 1 | /
Cc1ccc(C2=NN(S(=O)(=O)c3ccccc3)C(c3ccccc3O)C2)cc1 (stereo unspecified) | 5 | 8 | -3 | 1 | -1 | 0 | /
O=C(N/N=C/c1coc2ccccc2c1=O)c1cc(Br)ccc1O | / | / | 0 | / | / | / | /
Cc1cc(/C=C2\NC(=O)NC2=O)c(C)n1-c1cccnc1 | -2 | 52* | 0 | 2 | 1 | 0 | i
O=C(O)c1ccc2nc(-c3ccco3)c(-c3ccco3)nc2c1 | 8 | 52* | / | 0 | 1 | 46 | i
N#C/C(=C/c1ccc(N2CCCCCC2)o1)c1cccc(F)c1 | 25 | -1 | ? | -1 | 0 | 11 | /
